The target in test [1] is T1, Tyrosinase (Agaricus bisporus) (UniProt O42713).
T1 sequence (whole entry): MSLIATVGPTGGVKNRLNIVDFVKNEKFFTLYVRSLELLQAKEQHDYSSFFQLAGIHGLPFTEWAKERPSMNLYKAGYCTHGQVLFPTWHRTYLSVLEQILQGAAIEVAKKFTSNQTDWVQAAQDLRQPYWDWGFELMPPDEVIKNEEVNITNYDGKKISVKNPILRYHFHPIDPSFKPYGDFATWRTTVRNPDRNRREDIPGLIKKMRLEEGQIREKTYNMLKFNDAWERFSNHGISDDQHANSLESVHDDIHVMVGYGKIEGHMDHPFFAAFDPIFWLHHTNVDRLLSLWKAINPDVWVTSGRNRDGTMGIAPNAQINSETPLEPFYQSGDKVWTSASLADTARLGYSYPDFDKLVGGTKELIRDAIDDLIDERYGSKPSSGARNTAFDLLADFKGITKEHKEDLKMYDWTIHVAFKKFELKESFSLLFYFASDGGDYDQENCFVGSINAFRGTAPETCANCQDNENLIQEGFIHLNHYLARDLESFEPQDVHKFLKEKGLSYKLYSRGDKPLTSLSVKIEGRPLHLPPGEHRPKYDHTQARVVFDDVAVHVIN
Put plainly: Inhibition of mushroom tyrosinase assessed as oxidation of L-DOPA at 0.8 mM.

The target in test [2] is T1, Tyrosinase (Agaricus bisporus). Put plainly: Inhibition of mushroom tyrosinase assessed as oxidation of L-DOPA.
For test [3] the target is unchanged. Put plainly: Inhibition of mushroom tyrosinase assessed as oxidation of L-DOPA by Lineweaver-Burke plot analysis. An outline of the steps: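 Mushroom tyrosinase (138 units) added to L-DOPA (1 ml of 2.5 mM stock) plus sample (DMSO solution diluted 30-fold) in 0.1 M phosphate buffer pH 6.8, after 10 min at 25°. Initial linear rate of dopachrome formation read at 475 nm; double-reciprocal plot of 1/V (1/ΔA475 per min).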

For test [4] the target is unchanged. Put plainly: Inhibition of mushroom tyrosinase assessed as oxidation of L-DOPA preincubated for 5 mins before L-DOPA addition. Summed up:
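Enzyme (138 units) and sample pre-incubated in 0.1 M phosphate buffer pH 6.8 for 5 min at 25°. Then 0.4 ml of 6.3 mM L-DOPA stock added and the reaction followed at 475 nm for 4 min. Controls: no inhibitor with or without pre-incubation, and inhibitor without pre-incubation.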

Active and inactive are the calls of the source. The rule behind the calls is not given here.

We go through 13 compounds from ChEMBL document CHEMBL1149064, “Tyrosinase inhibitors from Anacardium occidentale fruits” (J Nat Prod, 1994).

In general, inhibition refers to the relative decrease from the control value, in per cent. As to `Oc1cccc(O)c1`, in test [1], the inhibition came to 34%. In addition, in test [2], the ID50 is 1.2 mM.

Regarding `C=CC/C=C\C/C=C\CCCCCCCc1cccc(O)c1C(=O)O` (stereo in doubt; 5), the inhibition in test [1] turned out to be 45%. In test [2], the Activity entry is “Dose-dependent effect” and the ID50 is 1.1 mM. Besides, the result in test [3] was Active. Also, in test [4], the outcome was Active.

Take `O=C(O)c1ccccc1O`: the inhibition in test [1] was 23%. Further, in test [2], the ID50 is 3.9 mM.

Take `CCCCCCCCCCCCCCCc1cc(O)cc(O)c1`: in test [1], the inhibition came out at 21%. Moreover, the Activity entry in test [2] was “Dose-dependent effect”.

`CCC/C=C\C/C=C\CCCCCCCc1cc(O)c(C)c(O)c1`: in test [1], the inhibition was 20%.

For `CCCCCC/C=C\CCCCCCCc1cc(O)c(C)c(O)c1`, the inhibition in test [1] is 24%.

As to `C=CC/C=C\C/C=C\CCCCCCCc1cc(O)c(C)c(O)c1`, in test [1], the inhibition was 16%.

On to `CCC/C=C\C/C=C\CCCCCCCc1cccc(O)c1C(=O)O`, for which the inhibition in test [1] was found to be 15%. For the same compound, in test [2], the Activity entry is “Dose-dependent effect” and the ID50 was 6 mM.

Consider `C=CC/C=C\C/C=C\CCCCCCCc1cc(O)cc(O)c1`, for which the inhibition in test [1] turned out to be 88%. In test [2], the Activity result was “Dose-dependent effect” and the ID50 was found to be 0.04 mM. For the same compound, the result in test [3] was Active. In addition, the outcome in test [4] was Active.

In the case of `C=CC/C=C\C/C=C\CCCCCCCc1cccc(O)c1C(=O)O` (stereo in doubt; 8), the inhibition in test [1] was 15%. Further, in test [2], the Activity entry is “Dose-dependent effect” and the ID50 was 4.2 mM.

Regarding `CCCCCCCCCCCCCCCc1cccc(O)c1`, in test [1], the result was inactive.

For the compound `OC[C@H]1O[C@@H](Oc2ccc(O)cc2)[C@H](O)[C@@H](O)[C@@H]1O`, in test [2], the ID50 worked out at 6.2 mM.

On to `CCCCCC/C=C\CCCCCCCc1cccc(O)c1C(=O)O`, for which, in test [1], the inhibition came out at 15%. Further, in test [2], the Activity result is “Dose-dependent effect” and the ID50 is 7.5 mM.
